Measurements from ChEMBL document CHEMBL2069201, “N-Benzoyl anthranilic acid derivatives as selective inhibitors of aldo-keto reductase AKR1C3” (Bioorg Med Chem Lett, 2012).
Where a chain is given by its changes, count along the chain named. pIC50: −log10 of the molar value. The source made the active and inactive calls. The calls are words filed in the database; no cut-off is given here.

Assays:
[1] = target: T1, Aldo-keto reductase family 1 member C3 (Homo sapiens) (UniProt P42330); experiment: Inhibition of recombinant AKR1C3 using 1-acenaphthenol as substrate at 10 uM by spectrophotometry
T1 sequence (whole entry): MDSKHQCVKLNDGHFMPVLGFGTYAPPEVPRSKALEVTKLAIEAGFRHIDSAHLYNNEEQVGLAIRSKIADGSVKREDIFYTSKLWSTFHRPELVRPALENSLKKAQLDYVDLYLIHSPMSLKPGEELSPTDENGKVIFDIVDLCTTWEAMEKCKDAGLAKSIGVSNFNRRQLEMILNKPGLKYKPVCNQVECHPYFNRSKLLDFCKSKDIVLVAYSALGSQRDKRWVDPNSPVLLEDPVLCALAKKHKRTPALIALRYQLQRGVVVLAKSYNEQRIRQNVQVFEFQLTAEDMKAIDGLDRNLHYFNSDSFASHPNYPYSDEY
How it was run: (§1)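 Oxidation of 1-acenaphthenol was run with 2.3 mM NAD+ in 100 mM phosphate pH 9.0 containing 0.005% Triton X-114 and 5% DMSO. Substrate/enzyme were 30 µM/0.1 µM for AKR1C1, 60 µM/0.3 µM for AKR1C2 and 100 µM/1.5 µM for AKR1C3. NADH rise was read at 340 nm from initial velocities. […] Mean of two experiments.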

[2] = target: T2, Aldo-keto reductase family 1 member C1 (Homo sapiens) (UniProt Q04828); experiment: Inhibition of recombinant AKR1C1 using 1-acenaphthenol as substrate at 10 uM by spectrophotometry; how it was run: as §1
T2 sequence (whole entry): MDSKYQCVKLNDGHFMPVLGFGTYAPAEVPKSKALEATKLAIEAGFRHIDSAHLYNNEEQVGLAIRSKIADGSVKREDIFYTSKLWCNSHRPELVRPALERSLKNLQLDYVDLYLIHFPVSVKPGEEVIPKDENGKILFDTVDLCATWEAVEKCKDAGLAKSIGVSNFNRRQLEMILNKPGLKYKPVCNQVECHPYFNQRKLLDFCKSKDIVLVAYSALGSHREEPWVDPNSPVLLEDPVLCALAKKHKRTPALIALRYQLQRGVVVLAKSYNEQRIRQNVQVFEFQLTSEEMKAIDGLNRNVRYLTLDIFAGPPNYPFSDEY

[3] = target: T3, Aldo-keto reductase family 1 member C2 (Homo sapiens) (UniProt P52895); experiment: Inhibition of recombinant AKR1C2 using 1-acenaphthenol as substrate at 10 uM by spectrophotometry; how it was run: as §1
T3 sequence (whole entry): T2 sequence (whole entry) with T38V, R47H, L54V, C87S, V151M, R170H, Q172L

[4] = target: T4, Aldo-keto reductase family 1 member C3 (Homo sapiens, UniProt P42330); experiment: Inhibition of recombinant AKR1C3 using 1-acenaphthenol as substrate by spectrophotometry; how it was run: as §1
T4 sequence (P42330 whole entry): T1 sequence (whole entry)

[5] = target: T5, Aldo-keto reductase family 1 member C1 (Homo sapiens, UniProt Q04828); experiment: Inhibition of recombinant AKR1C1 using S-tetralol as substrate by fluorimetry
T5 sequence (Q04828 whole entry): T2 sequence (whole entry)
How it was run: (§2)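 Continuous NADP+-dependent oxidation of S-tetralol, read as NADPH fluorescence at 340/460 nm. Buffer was 100 mM phosphate pH 7.0 with 200 µM NADP+ and 4% DMSO. […] Enzyme was 111, 86, 95 and 184 nM respectively. Initial velocities were fitted to give IC50. Mean of two independent experiments.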

[6] = target: T4, Aldo-keto reductase family 1 member C3; experiment: Inhibition of recombinant AKR1C3 using S-tetralol as substrate by fluorimetry; how it was run: as §2
[7] = target: T6, Aldo-keto reductase family 1 member C2 (Homo sapiens, UniProt P52895); experiment: Inhibition of recombinant AKR1C2 using S-tetralol as substrate by fluorimetry; how it was run: as §2
T6 sequence (P52895 whole entry): T2 sequence (whole entry) with T38V, R47H, L54V, C87S, V151M, R170H, Q172L

Homo sapiens [8] = organism: Homo sapiens; experiment: Selectivity ratio of IC50 for AKR1C1 to AKR1C3
How it was run: (§3)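 Fold selectivity for AKR1C3 was calculated from IC50 values of the secondary assay. That assay followed fluorimetric NADP+-dependent S-tetralol oxidation at pH 7.0, with substrate at each isoform's Km.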

Homo sapiens [9] = organism: Homo sapiens; experiment: Selectivity ratio of IC50 for AKR1C2 to AKR1C3; how it was run: as §3
Homo sapiens [10] = organism: Homo sapiens; experiment: Selectivity ratio of IC50 for AKR1C4 to AKR1C3; how it was run: as §3
[11] = target: T5, Aldo-keto reductase family 1 member C1; experiment: Inhibition of recombinant AKR1C1 using 1-acenaphthenol as substrate by spectrophotometry; how it was run: as §1
[12] = target: T6, Aldo-keto reductase family 1 member C2; experiment: Inhibition of recombinant AKR1C2 using 1-acenaphthenol as substrate by spectrophotometry; how it was run: as §1
[13] = target: T7, Aldo-keto reductase family 1 member C4 (Homo sapiens, UniProt P17516); experiment: Inhibition of recombinant AKR1C4 using S-tetralol as substrate by fluorimetry
T7 sequence (P17516 whole entry): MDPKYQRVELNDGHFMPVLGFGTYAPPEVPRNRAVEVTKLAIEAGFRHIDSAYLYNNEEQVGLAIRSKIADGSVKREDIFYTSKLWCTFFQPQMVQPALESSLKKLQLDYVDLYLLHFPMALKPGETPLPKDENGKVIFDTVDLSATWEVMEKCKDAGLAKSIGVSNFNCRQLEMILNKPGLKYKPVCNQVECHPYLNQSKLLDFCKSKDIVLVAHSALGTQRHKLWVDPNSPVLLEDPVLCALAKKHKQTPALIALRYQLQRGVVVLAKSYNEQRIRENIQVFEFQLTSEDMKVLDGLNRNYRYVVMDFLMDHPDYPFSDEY
How it was run: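 Continuous NADP+-dependent oxidation of S-tetralol, read as NADPH fluorescence at 340/460 nm. Buffer was 100 mM phosphate pH 7.0 with 200 µM NADP+ and 4% DMSO. Initial velocities were fitted to give IC50. Mean of two independent experiments.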

| inhibition [1] | inhibition [2] | inhibition [3] | pIC50 [4] | pIC50 [5] | pIC50 [6] | pIC50 [7] | Ratio IC50 (Homo sapiens [8]) | Ratio IC50 (Homo sapiens [9]) | Ratio IC50 (Homo sapiens [10]) | pIC50 [11] | pIC50 [12] | pIC50 [13] | SMILES |
| --- | --- | --- | --- | --- | --- | --- | --- | --- | --- | --- | --- | --- | --- |
| inactive | inactive | 22.5% | – | – | – | – | – | – | – | – | – | – | Cc1cc(Cl)cc(C(=O)O)c1NC(=O)c1cccc([N+](=O)[O-])c1 |
| 5.6% | 18% | 20.2% | – | – | – | – | – | – | – | – | – | – | COc1cc(NC(=O)c2cccc(N)c2)c(C(=O)O)cc1OC |
| inactive | 8% | inactive | – | – | – | – | – | – | – | – | – | – | Nc1cccc(C(=O)Nc2ccccc2C(=O)O)c1 |
| 87.9% | 11.8% | 10.4% | 5.59 | 4.45 | 6.08 | 4.38 | – | – | – | – | – | – | O=C(Nc1ccc([N+](=O)[O-])cc1C(=O)O)c1cccc(O)c1 |
| 42.1% | inactive | inactive | 4.90 | < 4.00 | 5.28 | 4.32 | > 19 | 9 | > 19 | – | – | – | O=C(Nc1ccccc1C(=O)O)c1cccc(O)c1 |
| 5.6% | 53.2% | 33.6% | – | – | – | – | – | – | – | 5.08 | 4.81 | – | O=C(Nc1ccc(Br)cc1C(=O)O)c1ccc(F)c([N+](=O)[O-])c1 |
| 3.5% | 22.2% | inactive | – | – | – | – | – | – | – | – | – | – | COc1cc(NC(=O)c2cccc([N+](=O)[O-])c2)c(C(=O)O)cc1OC |
| 30.4% | 65.9% | 70.5% | – | – | – | – | – | – | – | 5.31 | 5.31 | – | CCCCOc1cccc(C(=O)Nc2ccc(Br)cc2C(=O)O)c1 |
| 3.4% | inactive | 23.4% | – | – | – | – | – | – | – | – | – | – | O=C(Nc1ccc(Cl)cc1C(=O)O)c1cccc([N+](=O)[O-])c1 |
| 70.2% | 11.8% | 29.4% | 5.28 | 4.06 | 5.54 | 4.52 | 30 | 10 | 18 | – | – | 4.29 | COc1cc(NC(=O)c2cccc(O)c2)c(C(=O)O)cc1OC |
| 19.1% | 31.9% | 36.8% | – | – | – | – | – | – | – | 4.69 | 4.77 | – | CCOc1cccc(C(=O)Nc2ccc(Br)cc2C(=O)O)c1 |
| 77.8% | 17.4% | 6.7% | 5.66 | 4.29 | 6.51 | 4.30 | 164 | 162 | 65 | – | – | 4.70 | O=C(Nc1ccc(Cl)cc1C(=O)O)c1cccc(O)c1 |
| 1.9% | inactive | 31.6% | – | – | – | – | – | – | – | – | – | – | O=C(Nc1ccc(O)cc1C(=O)O)c1cccc([N+](=O)[O-])c1 |
| 89.6% | 21.6% | 16.7% | 5.72 | 4.00 | 6.46 | 4.20 | 286 | 180 | 86 | – | – | 4.52 | O=C(Nc1ccc(Br)cc1C(=O)O)c1cccc(O)c1 |
| 47.2% | 70.8% | 58.3% | 5.12 | – | – | – | – | – | – | 5.49 | 5.19 | – | CCCCOc1cc(C(=O)Nc2ccccc2C(=O)O)ccc1[N+](=O)[O-] |
| 5.6% | 9.7% | 28.7% | – | – | – | – | – | – | – | – | – | – | Nc1cccc(C(=O)Nc2ccc(O)cc2C(=O)O)c1 |
